# This is a sample that favours compounds with a hit; in the whole collection about 3.1% have one here.
# KCNQ1 act: potentiators or activators of KCNQ1 channel, primary screen, cell-based, thallium flux, high-throughput | Potassium voltage-gated channel subfamily KQT member 1 (Homo sapiens), P51787 | CHO-K1 KCNQ1, thallium flux FluxOR fluorescence; stronger effect = higher value | B-score at 10 µM | 310,000 tested, 0.35% active;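 active means fluorescence ratio B-score, a plate-corrected score, at least three library SD, with initial intensity B-score within 5 SD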
#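 assay system = CHO-K1 cells stably expressing KCNQ1 | medium = assay buffer, equal DMSO in all wells | timing = 37 °C overnight plating, 90-min dark dye load, 20-min compound pretreatment | measured by = kinetic FluxOR thallium fluorescence, 10-s 1-Hz baseline, 110-s post-stimulus read | measure = fluorescence change relative to baseline, converted to B score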
# hERG protect: hERG rescue from dofetilide block, primary screen, cell-based, CHO-hERG, FluxOR thallium flux, dofetilide IC70. dofetilide IC70 present. activation (rescue from dofetilide block), less the hit threshold, % at 10 µM. 310,000 tested, 0.51% active. AID 1511, 2009;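 active means activation above the mean of controls blocked by dofetilide plus 5 SD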;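 further: thallium influx through hERG after potassium depolarization seen as dye fluorescence rise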
# KCNK9 inh: KCNK9 potassium channel inhibitors, primary screen, HEK293 cells, thallium flux. Potassium channel subfamily K member 9 (Homo sapiens), Q9NPC2. FluxOR thallium flux fluorescence; stronger effect = lower value. B-score at 10 µM. 310,000 tested, 1.2% active. AID 488922, 2010;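 active means ratio B-score over 3 SD below the library mean, with starting fluorescence within 5 SD of its mean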;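 further: negative B-score means less thallium flux so channel inhibition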
# Target sequence (Q9NPC2 whole entry, looked up): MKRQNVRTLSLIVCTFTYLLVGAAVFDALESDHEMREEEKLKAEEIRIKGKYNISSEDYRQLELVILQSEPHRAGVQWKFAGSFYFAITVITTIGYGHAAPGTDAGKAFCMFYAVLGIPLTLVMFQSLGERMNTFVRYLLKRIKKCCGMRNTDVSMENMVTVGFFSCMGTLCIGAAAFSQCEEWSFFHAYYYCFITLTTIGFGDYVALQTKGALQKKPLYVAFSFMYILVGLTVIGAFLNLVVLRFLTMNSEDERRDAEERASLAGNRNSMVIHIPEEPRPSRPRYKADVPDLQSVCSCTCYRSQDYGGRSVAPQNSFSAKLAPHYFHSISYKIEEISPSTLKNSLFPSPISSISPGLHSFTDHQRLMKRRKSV
# KCNQ1 inh: inhibitors of human KCNQ1 channel, primary screen, cell-based, thallium flux, high-throughput; Potassium voltage-gated channel subfamily KQT member 1 (Homo sapiens), P51787; CHO-K1 KCNQ1, FluxOR thallium flux fluorescence; stronger effect = higher value; B-score at 10 µM; 310,000 tested, 1.3% active; AID 2642, 2010;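 active means compounds whose thallium flux B-score, printed positive for inhibition, exceeds three library SD while starting fluorescence stays within three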;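 further: channel opened by potassium depolarization with thallium stimulus after 20 min compound exposure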
# KCNK3 block: human KCNK3 channel inhibitors, primary screen, CHO cells, FluxOR thallium flux, B-score | Potassium channel subfamily K member 3 (Homo sapiens), O14649 | FluxOR fluorescence; stronger effect = lower value | B-score at 10 µM | 340,000 tested, 0.84% active | AID 602410, 2012;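 active means B-score under library mean minus 4 SD, starting fluorescence ratio at most library mean plus 5 SD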;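 further: more negative B-score means stronger inhibition of thallium flux through KCNK3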
# KCNK9 block conf: KCNK9 potassium channel inhibitors, confirmation, HEK293 cells, thallium flux, duplicate. shares compounds with KCNK9 inh. FluxOR thallium flux fluorescence. inhibition, % at 10 µM. 4,900 tested, 43% active;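 active means thallium signal inhibited by more than 5 SD of the compound-free buffer control wells, on both duplicate plates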;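 further: 0% = assay buffer control wells without compound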
# Kir2-1 spec: mouse Kir2.1 channel inhibition, confirmation, selectivity assay for KCNK9 modulator project, cell-based, HEK293, thallium flux; Kir2.1 cells, FluxOR thallium flux fluorescence; inhibition, % at 10 µM; shares compounds with KCNK9 inh; 4,900 tested, 4% active;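 active means thallium signal drop more than 5 SD beyond the mean of the no-compound control wells, seen in both duplicate plates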;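 further: signal is fluorescence rise after thallium addition divided by baseline fluorescence; plate controls were assay buffer only for no effect and full block by chlorpromazine control for full effect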
# KCNK9 uninduced: thallium flux in non-induced HEK293 cells, confirmation, counter-screen for KCNK9 inhibitor project, cell-based, second counter screen, non-induced KCNK9-HEK293 | shares compounds with KCNK9 inh | FluxOR thallium flux | inhibition, % at 10 µM | 4,900 tested, 40% active | AID 492997, 2010;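 active means thallium signal drop beyond 5 SD of the untreated control mean, on both duplicate plates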;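 further: plate controls were buffer only IC0 wells for no effect and SID17386958 at its maximal inhibitory level for full effect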
# Active calls of the source: *; i = inactive; nt = no result shown.
SMILES,KCNQ1 act,hERG protect,KCNK9 inh,KCNQ1 inh,KCNK3 block,KCNK9 block conf,Kir2-1 spec,KCNK9 uninduced
COc1ccc(Nc2nnc(SC(C(=O)Nc3cc(C)ccc3C)c3ccccc3)s2)cc1 (configuration not stated),i,-14,i,i,i,nt,nt,nt
COc1ccc(N2CCN(C(=O)CSc3nc4nc(C)cc(C)n4n3)CC2)cc1,nt,nt,nt,nt,i,nt,nt,nt
Cc1c(NC(=O)C(C)OC(=O)c2cc(Cl)ccc2O)c(=O)n(-c2ccccc2)n1C (configuration not stated),i,-12,i,i,i,nt,nt,nt
CCN(c1ccccc1)c1ncnc2c1cnn2-c1ccccc1,i,-23,i,i,i,i,i,i
CCN(C(=O)CSc1nc2cc(Cl)ccc2c(=O)n1Cc1ccco1)C1CCS(=O)(=O)C1 (configuration not stated),i,0,-10*,i,i,i,i,i
COc1ccc(S(=O)(=O)N2CCCCCC2)cc1C(=O)N(C)Cc1ccc(C)cc1,i,-14,i,i,i,i,i,i
CCCC(/C=C/c1ccc(OC(C)=O)cc1)=C1/c2ccccc2C(=O)N1c1ccccc1,nt,nt,nt,nt,i,nt,nt,nt
COc1cccc(C2c3[nH]c4ccccc4c3CCN2CCCn2cccn2)c1 (configuration not stated),i,-8,i,i,i,nt,nt,nt
Cc1ccc(N2C(=O)CSC2c2ccc3c(c2)OCO3)cc1 (configuration not stated),i,-8,i,i,i,nt,nt,nt
COc1ccccc1/C=C/C=N/N1CCN(Cc2ccccc2)CC1,i,-8,i,i,i,i,i,i
Clc1cccc(-c2cc3nc4c(c(NCc5ccco5)n3n2)CCCC4)c1,i,-12,-9.4*,i,i,30%*,i,32%*
CCn1cc(C2=NC(C(C)C)CO2)c2ccccc21 (configuration not stated),i,-14,i,i,i,i,i,i
Cc1n[nH]c(=O)c2c(NC(=O)CSc3nc4ccccc4c(=O)n3CCCOC(C)C)oc(C)c12,i,-14,i,i,i,nt,nt,nt
Cc1cccc(Nc2nc(N)nc(-c3oc4ccccc4c3C)n2)c1,i,0,-8.9*,i,i,35%*,i,i
Cc1ccccc1CN1CCN(c2nc3ccccc3s2)CC1,i,-1,i,i,i,i,i,34%*
N#Cc1ccccc1NS(=O)(=O)c1cc2c3c(c1)CCN3C(=O)CC2,i,-9,i,i,i,nt,nt,nt
Cc1nnc(C)n1/N=C/c1c(O)ccc2ccccc12,i,-5,i,i,i,nt,nt,nt
Cn1nc(C(=O)Nc2ccccc2N2CCCC2)c2ccccc2c1=O,i,-14,i,i,i,nt,nt,nt
COc1ccc(S(=O)(=O)N(C)C[C@H]2Oc3c(NS(=O)(=O)c4ccc(F)cc4)cccc3C(=O)N([C@H](C)CO)C[C@@H]2C)cc1,nt,nt,nt,nt,i,nt,nt,nt
COc1ccc(CN(C)C(=O)[C@H](Cc2ccccc2)NC(=O)c2ccco2)c(OC)c1,nt,nt,nt,nt,i,nt,nt,nt
CCCCCCCCC(=O)NNC(=O)c1c(O)c2ccccc2n(CCC)c1=O,i,-11,i,i,i,i,i,i
COC1CCCN(Cc2nc(Cc3ccccc3F)no2)C1 (configuration not stated),i,-8,i,i,i,nt,nt,nt
CC(=O)OCC(=O)C1(O)CCC2C3CCC4C(OC(C)=O)C(=O)CCC4(C)C3C(=O)CC21C (configuration not stated),nt,nt,nt,nt,i,nt,nt,nt

# Source: PubChem BioAssay (Johns Hopkins Ion Channel Center)
